Reference: ChEMBL document CHEMBL1121711, “Novel peptidoaminobenzophenones, terminal N-substituted peptidoaminobenzophenones, and N-(acylglycyl)aminobenzophenones as open-ring derivatives of benzodiazepines” (J Med Chem, 1981)

What was measured:
Mus musculus [1] = test: Muscle relaxation activity using the rotarod performance test in mice by oral administration.; format: functional
In short: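 Groups of five mice dosed orally with compound suspended in aqueous arabic gum. At 60 min post-dose each mouse placed on a 3 cm diameter wooden rod turning at 5 rpm; falls within 2 min counted. ED50 estimated graphically.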

Mus musculus [2] = test: Antagonism of pentylenetetrazole-induced convulsion in mice by oral administration.; format: functional
In short: (§1)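 Compounds given orally as an aqueous arabic gum suspension to groups of five mice; 60 min after dosing, pentylenetetrazole 125 mg/kg given subcutaneously. Animals observed 2 h for convulsion and death; dose protecting 50% (ED50) estimated graphically.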

[3] = Acute toxicity expressed as LD50 in mice after oral administration.; format: organism-based; conditions: mouse, in vivo
In short: (§2)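 Mice dosed orally as a suspension in aqueous arabic gum, groups of one to three animals; acute toxicity judged on day 7 after dosing. Values for the three reference benzodiazepines derived by the probit method.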

Mus musculus [4] = test: Compound was tested for antagonism of pentylenetetrazole-induced convulsion in mice by oral administration.; format: functional; in short: as §1
[5] = Acute toxicity of compound expressed as LD50 was measured in mice after oral administration.; format: organism-based; conditions: mouse, in vivo; in short: as §2

SMILES | ED50 (Mus musculus [1]) [mg/kg] | ED50 (Mus musculus [2]) [mg/kg] | LD50 [3] [mg/kg] | ED50 (Mus musculus [4]) [mg/kg] | LD50 [5] [mg/kg]
CCCCCCC(=O)NCC(=O)N(C)c1ccc(Cl)cc1C(=O)c1ccccc1Cl | 70 | 1.9 | > 1000 |  | 
CC(C)NCC(=O)NCC(=O)N(C)c1ccc(Cl)cc1C(=O)c1ccccc1Cl | 13 | 1 | 750 |  | 
CCCC(=O)NCC(=O)N(C)c1ccc(Cl)cc1C(=O)c1ccccc1Cl | 55.2 | 0.98 | > 1000 |  | 
CN(C(=O)CNC(=O)CN1CCCCC1)c1ccc(Cl)cc1C(=O)c1ccccc1Cl | > 100 | 7.5 | > 1000 |  | 
CN(C(=O)CNC(=O)CN)c1ccc([N+](=O)[O-])cc1C(=O)c1ccccc1 | 2.94 |  |  | 0.28 | 
CN(C(=O)CNC(=O)c1ccccc1)c1ccc(Cl)cc1C(=O)c1ccccc1 | > 100 | 7.6 | > 1000 |  | 
CN(C(=O)CNC(=O)CN1CCN(c2ccccc2)CC1)c1ccc(Cl)cc1C(=O)c1ccccc1Cl | > 100 | 75 | > 1000 |  | 
CCN(CC)CC(=O)NCC(=O)N(C)c1ccc(Cl)cc1C(=O)c1ccccc1Cl | 34 | 2.2 | > 1000 |  | 
NCC(=O)NCC(=O)Nc1ccc([N+](=O)[O-])cc1C(=O)c1ccccc1 | 24.8 | 4.82 | > 1000 |  | 
CN(C(=O)CNC(=O)Cc1ccccc1)c1ccc(Cl)cc1C(=O)c1ccccc1Cl | > 100 | 35 | > 1000 |  | 
O=C1CN=C(c2ccccc2)c2cc([N+](=O)[O-])ccc2N1 [NITRAZEPAM] | 4.25 | 0.23 |  |  | 
CN(C(=O)CNC(=O)CN)c1ccc(Cl)cc1C(=O)c1ccccc1Cl [LORZAFONE ANHYDROUS] | 27.7 | 0.58 | > 1000 |  | 
CC(C)C(=O)NCC(=O)N(C)c1ccc(Cl)cc1C(=O)c1ccccc1Cl | > 100 | 6 | > 1000 |  | 
CN(C(=O)CNC(=O)CN)c1ccc([N+](=O)[O-])cc1C(=O)c1ccccc1Cl | 10 |  |  | 0.32 | 
CN(C(=O)CNC(=O)c1ccccc1)c1ccc(Cl)cc1C(=O)c1ccccc1Cl | > 100 | 2.9 | > 1000 |  | 
CN(C(=O)CNC(=O)CN1CCOCC1)c1ccc(Cl)cc1C(=O)c1ccccc1Cl | > 100 | 14 | > 1000 |  | 

SMILES | ED50 (Mus musculus [1]) [mg/kg] | ED50 (Mus musculus [2]) [mg/kg] | LD50 [3] [mg/kg] | ED50 (Mus musculus [4]) [mg/kg] | LD50 [5] [mg/kg]
CN1CCN(CC(=O)NCC(=O)N(C)c2ccc(Cl)cc2C(=O)c2ccccc2Cl)CC1 | > 100 | 59 | > 1000 |  | 
CNC1=Nc2ccc(Cl)cc2C(c2ccccc2)=[N+]([O-])C1 [CHLORDIAZEPOXIDE] |  |  | 1080 |  | 
NCC(=O)NCC(=O)Nc1ccc([N+](=O)[O-])cc1C(=O)c1ccccc1Cl | 63.9 | 2.64 |  |  | 750
CC(=O)NCC(=O)Nc1ccc(Cl)cc1C(=O)c1ccccc1Cl | > 100 | > 100 | > 1000 |  | 
CC(NC(=O)CN)C(=O)N(C)c1ccc(Cl)cc1C(=O)c1ccccc1Cl (stereo not given) | 8.5 | 0.47 | 750 |  | 
CN(C(=O)CNC(=O)CNCCc1ccccc1)c1ccc(Cl)cc1C(=O)c1ccccc1Cl | 86 | 1.6 | > 1000 |  | 
CCCCCC(=O)NCC(=O)N(C)c1ccc(Cl)cc1C(=O)c1ccccc1Cl | 90 | 1.9 | > 1000 |  | 
CC(=O)NCC(=O)N(C)c1ccc(Cl)cc1C(=O)c1ccccc1Cl | 58 | 2.3 | > 1000 |  | 
CCC(=O)NCC(=O)N(C)c1ccc(Cl)cc1C(=O)c1ccccc1Cl | 36 | 1.4 | > 1000 |  | 
CCCCCCCCCCCCCCCC(=O)NCC(=O)N(C)c1ccc(Cl)cc1C(=O)c1ccccc1Cl | > 100 | > 100 |  |  | > 1000
CCCCC(=O)NCC(=O)N(C)c1ccc(Cl)cc1C(=O)c1ccccc1Cl | 90 | 1.3 | > 1000 |  | 
CN(C)CC(=O)NCC(=O)N(C)c1ccc(Cl)cc1C(=O)c1ccccc1Cl | 26 | 2.6 | > 1000 |  | 
CN(C(=O)CNC(=O)CN1CCC(O)(c2ccc(Cl)cc2)CC1)c1ccc(Cl)cc1C(=O)c1ccccc1Cl | > 100 | 27 | > 1000 |  | 
NC(C(=O)NCC(=O)Nc1ccc(Cl)cc1C(=O)c1ccccc1)c1ccccc1 (stereo not given) | > 100 | 28 | > 1000 |  | 
CNCC(=O)NCC(=O)N(C)c1ccc(Cl)cc1C(=O)c1ccccc1Cl |  |  | > 1000 | 1.55 | 
CC(=O)NCC(=O)Nc1ccc(Cl)cc1C(=O)c1ccccc1 | > 100 | 37 | > 1000 |  | 
